Reference: ChEMBL document CHEMBL3045148, “nematicidal carboxylic acids and aldehydes from Melia azedarach fruits” (J Agric Food Chem, 2010)
≈ marks a conversion by molar mass, not a printed value.

Legend:
[1] = system: Meloidogyne incognita; test: Nematicidal activity against Meloidogyne incognita J2 (root-knot nematode) assessed as paralysis measured after 1 day at 28 degC; type: functional, organism-based; settings: 24 h
How it was run: (§1)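 Freshly hatched (24 h) M. incognita J2 were taken from infested tomato roots. Each well held 25 J2 immersed in test solution, kept in the dark at 28 °C. Ethanol stocks were diluted in water with Tween-20 (final ethanol ≤1%, Tween-20 ≤0.3% v/v); water-soluble acids were made up in water. J2 were scored motile or paralyzed by inverted microscope and corrected for water-control paralysis (Schneider-Orelli). EC50 came from log-logistic regression; two experiments, six replicates each.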

[2] = system: Meloidogyne incognita; test: Nematicidal activity against Meloidogyne incognita J2 (root-knot nematode) assessed as paralysis measured after 1 hr at 28 degC; type: functional, organism-based; how it was run: as §1
[3] = system: Meloidogyne incognita; test: Nematicidal activity against Meloidogyne incognita J2 (root-knot nematode) assessed as paralysis measured after 1 day at 28 degC by fumigant assay; type: functional, organism-based; settings: 24 h
How it was run: (§2)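 Vapour-exposure microwell test with 24 h-old J2 from infested tomato roots, kept in the dark at 28 °C. Test solution went into one well and J2 in tap water into the four adjacent wells, with one dose per plate. Paralysis in the adjacent wells (120 J2 per replicate) was scored by microscope as motile or paralyzed and corrected for water-control paralysis (Schneider-Orelli). Two experiments, six replicates.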

[4] = system: Meloidogyne incognita; test: Nematicidal activity against Meloidogyne incognita J2 (root-knot nematode) assessed as paralysis measured at 500 ug/mL by fumigant assay; type: functional; how it was run: as §2

Structure (SMILES) | EC50 [1] [µg/mL] | EC50 [2] [µg/mL] | EC50 [3] [µg/mL] | Activity [4] [µg/mL]
O=Cc1ccc(CO)o1 [AES-103] | 45.7 (≈ 362 µM) | > 100 |  | 
CCCCCCCCCCCCCCCC(=O)O [PALMITIC ACID] | > 500 | > 500 |  | 
CC(=O)O [ACETIC ACID] | 38.3 (≈ 638 µM) | 64 (≈ 1070 µM) |  | 
CCCCCC(=O)O [HEXANOATE] | 41.1 (≈ 354 µM) | 88.7 (≈ 764 µM) |  | 
CCCCCCCCCC(=O)O [DECANOIC ACID] | 248 (≈ 1440 µM) | 354 (≈ 2050 µM) |  | 
O=Cc1ccco1 [FURFURAL] | 8.5 (≈ 88.5 µM) | 11.4 (≈ 119 µM) | 24.1 (≈ 251 µM) | 
CCCC(=O)O [BUTYRIC ACID] | 40.7 (≈ 462 µM) | 69.8 (≈ 792 µM) |  | >30
CCOP(=O)(SC(C)CC)N1CCSC1=O (stereo not given) [FOSTHIAZATE] | 0.4 (≈ 1.41 µM) | 3.3 (≈ 11.6 µM) |  | 
OCc1ccco1 [FURFURYL ALCOHOL] | 41.2 (≈ 420 µM) | > 100 |  | 
